Data on seven compounds can be found in ChEMBL document CHEMBL4152196, “Design, synthesis and biological evaluation of novel trimethylangelicin analogues targeting nuclear factor kB (NF-kB)” (Eur J Med Chem, 2018).

Active and inactive are the calls of the source. No cut-off for these calls is given here.

For data set [1], the species on record is Homo sapiens. Put plainly: Inhibition of NF-kappaB (unknown origin) assessed as decrease in NF-kappaB/DNA interaction at 12.5 to 100 uM using 32P-labeled target NF-kappaB double-stranded oligonucleotide after 30 mins by EMSA. In a few lines: (§1)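 Purified NF-κB p50 (0.1 µl/20 µl, 50 gsu) was combined with 0.25 ng of ³²P-labeled double-stranded NF-κB consensus oligonucleotide. Bound 30 min at room temperature, then run on 6% polyacrylamide in 0.25× TBE at 200 V. IC₅₀ is 50% inhibition of the complex.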

In another data set the test system is IB3-1. Put plainly: Antiproliferative activity against human IB3-1 cells after 2 days by cell counting analysis. In kind it is cell-based. The conditions noted are these: IB3-1, 48 h. The method in brief:
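IB3-1 cells from a CF patient (ΔF508/W1282X), immortalized with adeno12/SV40, grown in LHC-8 with 5% FBS and no gentamycin at 37°C/5% CO₂. Treated at 12.5, 25, 50, 100, 200 and 800 µM. Cells counted by Coulter counter after 2 days, with untreated cells in log phase. IC₅₀ is the concentration giving 50% inhibition of cell growth.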

Data set [2] can be described thus: Inhibition of NF-kappaB (unknown origin) assessed as decrease in NF-kappaB/DNA interaction using 32P-labeled target NF-kappaB double-stranded oligonucleotide after 30 mins by EMSA. Also on record: species or system Homo sapiens. The method in brief: as §1
The test system of data set [3] is Salmonella typhimurium. Put plainly: Genotoxicity in Salmonella typhimurium TA100 assessed as revertant colonies at 100 uL/plate in presence of Sprague-Dawley rat S9 metabolic activation after 72 hrs by Ames test (reference value: 1). In kind it is toxicity, organism-based. The following applies: salmonella enterica subsp. enterica serovar typhimurium. Background: The Ames test detects mutagens through reverse mutation in bacteria.

Data set [4] relates to Salmonella typhimurium. The data set can be described thus: Genotoxicity in Salmonella typhimurium TA100 assessed as revertant colonies at 50 uL/plate in absence of Sprague-Dawley rat S9 metabolic activation after 72 hrs by Ames test (reference value: 1). The conditions noted are these: salmonella enterica subsp. enterica serovar typhimurium. In kind it is toxicity, organism-based.

Data set [5] deals with Salmon testes DNA. The data set can be described thus: Induction of damage in salmon testes DNA at 100 uM in absence of 2.5 to 7.5 J/cm2 UVA irradiation by ethidium bromide dye-based agarose gel electrophoresis analysis. The class given is nucleic-acid assay. The following applies: salmonidae.
Data set [6] has as its system Salmonella typhimurium. Put plainly: Genotoxicity in Salmonella typhimurium TA98 assessed as revertant colonies at 50 uL/plate in presence of Sprague-Dawley rat S9 metabolic activation after 72 hrs by Ames test (reference value: 1). The class given is toxicity, organism-based. The following applies: salmonella enterica subsp. enterica serovar typhimurium.
The test system of data set [7] is Salmonella typhimurium. The data set can be described thus: Genotoxicity in Salmonella typhimurium TA98 assessed as revertant colonies at 100 uL/plate in absence of Sprague-Dawley rat S9 metabolic activation after 72 hrs by Ames test (reference value: 1). The following applies: salmonella enterica subsp. enterica serovar typhimurium. In kind it is toxicity, organism-based.

In data set [8] the test system is Salmonella typhimurium. The data set can be described thus: Genotoxicity in Salmonella typhimurium TA98 assessed as revertant colonies at 1 uL/plate in presence of Sprague-Dawley rat S9 metabolic activation after 72 hrs by Ames test (reference value: 1). The class given is toxicity, organism-based. The following applies: salmonella enterica subsp. enterica serovar typhimurium.

Data set [9] deals with Salmonella typhimurium. The data set can be described thus: Genotoxicity in Salmonella typhimurium TA100 assessed as revertant colonies at 10 uL/plate in absence of Sprague-Dawley rat S9 metabolic activation after 72 hrs by Ames test (reference value: 1). The following applies: salmonella enterica subsp. enterica serovar typhimurium. In kind it is toxicity, organism-based.

Data set [10] has as its system Salmon testes DNA. The data set can be described thus: Induction of damage in salmon testes DNA at 100 uM in presence of 2.5 to 7.5 J/cm2 UVA irradiation by ethidium bromide dye-based agarose gel electrophoresis analysis. The class given is nucleic-acid assay. The conditions noted are these: salmonidae.
The test system of data set [11] is Salmonella typhimurium. The data set can be described thus: Genotoxicity in Salmonella typhimurium TA100 assessed as revertant colonies at 10 uL/plate in presence of Sprague-Dawley rat S9 metabolic activation after 72 hrs by Ames test (reference value: 1). In kind it is toxicity, organism-based. The conditions noted are these: salmonella enterica subsp. enterica serovar typhimurium.

Data set [12] relates to Salmonella typhimurium. Put plainly: Genotoxicity in Salmonella typhimurium TA98 assessed as revertant colonies at 50 uL/plate in absence of Sprague-Dawley rat S9 metabolic activation after 72 hrs by Ames test (reference value: 1). In kind it is toxicity, organism-based. The following applies: salmonella enterica subsp. enterica serovar typhimurium.
Data set [13] relates to Salmonella typhimurium. The data set can be described thus: Genotoxicity in Salmonella typhimurium TA100 assessed as revertant colonies at 5 uL/plate in presence of Sprague-Dawley rat S9 metabolic activation after 72 hrs by Ames test (reference value: 1). The class given is toxicity, organism-based. The following applies: salmonella enterica subsp. enterica serovar typhimurium.

The subject of data set [14] is Salmonella typhimurium. The data set can be described thus: Genotoxicity in Salmonella typhimurium TA98 assessed as revertant colonies at 5 uL/plate in presence of Sprague-Dawley rat S9 metabolic activation after 72 hrs by Ames test (reference value: 1). The following applies: salmonella enterica subsp. enterica serovar typhimurium. The class given is toxicity, organism-based.

Data set [15] deals with Salmonella typhimurium. The data set can be described thus: Genotoxicity in Salmonella typhimurium TA98 assessed as revertant colonies at 10 uL/plate in presence of Sprague-Dawley rat S9 metabolic activation after 72 hrs by Ames test (reference value: 1). The class given is toxicity, organism-based. The conditions noted are these: salmonella enterica subsp. enterica serovar typhimurium.

Data set [16] has as its system Salmonella typhimurium. The data set can be described thus: Genotoxicity in Salmonella typhimurium TA98 assessed as revertant colonies at 100 uL/plate in presence of Sprague-Dawley rat S9 metabolic activation after 72 hrs by Ames test (reference value: 1). The class given is toxicity, organism-based. The following applies: salmonella enterica subsp. enterica serovar typhimurium.

Data set [17] deals with Salmonella typhimurium. The data set can be described thus: Genotoxicity in Salmonella typhimurium TA100 assessed as revertant colonies at 1 uL/plate in absence of Sprague-Dawley rat S9 metabolic activation after 72 hrs by Ames test (reference value: 1). In kind it is toxicity, organism-based. The following applies: salmonella enterica subsp. enterica serovar typhimurium.

In data set [18] the test system is Salmonella typhimurium. Put plainly: Genotoxicity in Salmonella typhimurium TA100 assessed as revertant colonies at 50 uL/plate in presence of Sprague-Dawley rat S9 metabolic activation after 72 hrs by Ames test (reference value: 1). In kind it is toxicity, organism-based. The conditions noted are these: salmonella enterica subsp. enterica serovar typhimurium.

The subject of data set [19] is Salmonella typhimurium. The data set can be described thus: Genotoxicity in Salmonella typhimurium TA98 assessed as revertant colonies at 1 uL/plate in absence of Sprague-Dawley rat S9 metabolic activation after 72 hrs by Ames test (reference value: 1). The class given is toxicity, organism-based. The conditions noted are these: salmonella enterica subsp. enterica serovar typhimurium.

The subject of data set [20] is Salmonella typhimurium. The data set can be described thus: Genotoxicity in Salmonella typhimurium TA98 assessed as revertant colonies at 5 uL/plate in absence of Sprague-Dawley rat S9 metabolic activation after 72 hrs by Ames test (reference value: 1). In kind it is toxicity, organism-based. The following applies: salmonella enterica subsp. enterica serovar typhimurium.

Data set [21] concerns Salmonella typhimurium. Put plainly: Genotoxicity in Salmonella typhimurium TA100 assessed as revertant colonies at 1 uL/plate in presence of Sprague-Dawley rat S9 metabolic activation after 72 hrs by Ames test (reference value: 1). In kind it is toxicity, organism-based. The conditions noted are these: salmonella enterica subsp. enterica serovar typhimurium.
Data set [22] deals with Salmonella typhimurium. The data set can be described thus: Genotoxicity in Salmonella typhimurium TA98 assessed as revertant colonies at 10 uL/plate in absence of Sprague-Dawley rat S9 metabolic activation after 72 hrs by Ames test (reference value: 1). In kind it is toxicity, organism-based. The following applies: salmonella enterica subsp. enterica serovar typhimurium.

In data set [23] the test system is Salmonella typhimurium. The data set can be described thus: Genotoxicity in Salmonella typhimurium TA100 assessed as revertant colonies at 100 uL/plate in absence of Sprague-Dawley rat S9 metabolic activation after 72 hrs by Ames test (reference value: 1). The class given is toxicity, organism-based. The conditions noted are these: salmonella enterica subsp. enterica serovar typhimurium.

The subject of data set [24] is Salmonella typhimurium. The data set can be described thus: Genotoxicity in Salmonella typhimurium TA100 assessed as revertant colonies at 5 uL/plate in absence of Sprague-Dawley rat S9 metabolic activation after 72 hrs by Ames test (reference value: 1). The conditions noted are these: salmonella enterica subsp. enterica serovar typhimurium. In kind it is toxicity, organism-based.

Data set [25] is filed under the species Homo sapiens. Put plainly: Inhibition of NF-kappaB (unknown origin) assessed as decrease in NF-kappaB/DNA interaction at 12.5 uM using 32P-labeled target NF-kappaB double-stranded oligonucleotide after 30 mins by EMSA. In general terms: Mobility shift assays separate free from complexed probe on a gel.

In general, IC50 refers to the concentration that gives 50% inhibition. As to `CCCc1cc(=O)oc2c1cc(C)c1occ(C)c12`, the inhibition entry in the data set listed under Homo sapiens [1] is “Active”. Further, the IC50 with IB3-1 was found to be 200 µM; in data set [2], 21.9 µM.
`Cc1cc(=O)oc2c1cc(C)c1occ(C)c12`: the T/C in the data set on Salmonella typhimurium [3] worked out at 2.52; with Salmonella typhimurium [4], 1.09; in the data set with Salmonella typhimurium [6], 8.25; with Salmonella typhimurium [7], 1.22; with Salmonella typhimurium [8], 0.75; in the data set on Salmonella typhimurium [9], 1.06. Also, the T/C in the data set on Salmonella typhimurium [11] is reported as 1.04; with Salmonella typhimurium [12] it was 0.97; in the data set with Salmonella typhimurium [13] it was 1; with Salmonella typhimurium [14], 1.9; in the data set with Salmonella typhimurium [15], 4.5; in the data set on Salmonella typhimurium [16] it was 6.86. The T/C in the data set with Salmonella typhimurium [17] was determined as 0.99; in the data set with Salmonella typhimurium [18] it was 1.16; with Salmonella typhimurium [19], 1.03; with Salmonella typhimurium [20], 0.63; in the data set on Salmonella typhimurium [21], 1.1; in the data set on Salmonella typhimurium [22], 1.16. Besides, the T/C in the data set on Salmonella typhimurium [23] and with Salmonella typhimurium [24] was 1.03 in each case. The outcome in the data set with Salmon testes DNA [5] and in the data set with Salmon testes DNA [10] was Active. Further, the inhibition result in the data set listed under Homo sapiens [1] was “Active”.
As for `CCc1cc2c(C)cc(=O)oc2c2c(C)coc12`, the inhibition result in the data set listed under Homo sapiens [1] was “Active”. Besides, the IC50 in the data set on IB3-1 was more than 200 µM; in data set [2], 24 µM.
As for `CCc1cc(=O)oc2c1cc(C)c1occ(C)c12`, the inhibition result in the data set filed under Homo sapiens [25] and in the data set filed under Homo sapiens [1] was “Active” throughout. Moreover, the IC50 is 50 µM in the data set on IB3-1 and 8 µM in data set [2].
Regarding `Cc1cc2c(C(C)C)cc(=O)oc2c2c(C)coc12`, the inhibition result in the data set filed under Homo sapiens [1] is “Active”. Also, the results for the IC50 (with IB3-1; in [2]) were more than 200 µM and 18.9 µM, respectively.
Take `CCCc1cc(=O)oc2c1cc(CC)c1occ(C)c12`: the inhibition entry in the data set filed under Homo sapiens [1] was “Active”. Besides, the IC50 amounted to 162 µM in the data set on IB3-1 and 19.8 µM in [2].
For `CCc1cc(=O)oc2c1cc(CC)c1occ(C)c12` the same measures were “Active”, more than 200 µM and 17.8 µM.
